Screens: PubChem BioAssay, several laboratories
Rows were chosen to be rich in hits. Some 1.8% of all compounds tested hit in one or more screens of this group.
PTPN22 inh 2 – inhibitors of human LYP (PTPN22) phosphatase; recombinant LYP catalytic domain, DiFMUP fluorescence; actives 0.21% (n = 96,000); inhibition, % at 2 µM; Q9Y2R2;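 active = inhibition at 2 µM at or above a set limit, the screen mean plus 3 SD, cut at about 24% in these data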;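 note: 0% = DMSO with enzyme and 100% = enzyme fully blocked by orthovanadate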
Target sequence (Q9Y2R2 whole entry, looked up, the tested form may be a part): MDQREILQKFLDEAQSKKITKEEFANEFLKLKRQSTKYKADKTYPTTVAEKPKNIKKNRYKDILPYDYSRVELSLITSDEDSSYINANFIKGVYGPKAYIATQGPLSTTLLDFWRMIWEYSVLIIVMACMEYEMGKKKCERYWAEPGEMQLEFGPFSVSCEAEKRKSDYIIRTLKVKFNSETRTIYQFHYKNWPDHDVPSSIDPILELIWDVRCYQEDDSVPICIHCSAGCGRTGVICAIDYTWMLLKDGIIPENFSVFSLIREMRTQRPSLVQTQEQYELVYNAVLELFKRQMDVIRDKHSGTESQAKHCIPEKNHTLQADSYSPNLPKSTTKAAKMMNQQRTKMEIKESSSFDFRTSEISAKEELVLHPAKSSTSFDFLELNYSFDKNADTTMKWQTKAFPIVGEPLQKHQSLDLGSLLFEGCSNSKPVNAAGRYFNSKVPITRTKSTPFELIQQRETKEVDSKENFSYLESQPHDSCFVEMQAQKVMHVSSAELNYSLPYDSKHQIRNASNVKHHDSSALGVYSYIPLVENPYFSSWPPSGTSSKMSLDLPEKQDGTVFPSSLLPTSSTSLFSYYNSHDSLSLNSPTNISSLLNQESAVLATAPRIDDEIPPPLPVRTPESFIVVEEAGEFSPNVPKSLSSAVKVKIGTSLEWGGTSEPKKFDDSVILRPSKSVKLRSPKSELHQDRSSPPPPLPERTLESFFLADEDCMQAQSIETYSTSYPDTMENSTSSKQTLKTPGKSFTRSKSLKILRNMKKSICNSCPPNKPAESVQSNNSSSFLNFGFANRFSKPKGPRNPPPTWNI
HIV Rev-RRE inh – disrupts HIV-1 Rev binding to RRE RNA; P05866; AID 704; actives 0.79% (n = 97,000); inhibition, % at 8 µM; Rev peptide-RRE RNA binding, FRET;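 active = inhibition above the screen-wide mean plus 3 SD, cut at about 35% in these data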;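 note: 0% = median DMSO wells and 100% = median Neomycin B control wells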
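Material: labelled RRE RNA duplex and labelled Rev peptide / Buffer or medium: HEPES pH 7.5 salt buffer with EDTA / Compound dosing: single point, 8 µM final nominal compound concentration / Benchmarks: DMSO low control, neomycin B high control / Timing: 5 min preincubation and 15 min binding, 25 °C / Technique: FRET fluorescence readout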
PTK2B oligo ant – Pyk2 (human) oligomerization antagonism. Q14289. Q293 cells, Pyk2 FERM NanoBiT luminescence; hits give low values. z-score (the deposit names both 25 µM and 10 µM). actives 0.83% (n = 99,000). AID 1347419;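 active = Z-score of -3 or lower, scaled per plate to the spread of control and sample wells; inactive = z-score above -3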;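 note: negative z-score means lost luminescence so less FERM oligomerization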
LYP act – LYP (human) phosphatase activation; activation, % at 2 µM; Q9Y2R2; actives 0.11% (n = 96,000); recombinant LYP, DiFMUP fluorescence; 0 = plate median, 100 = signal doubled;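 active = activation at 2 µM above a set limit, the mean plus 5 SD, cut at about 37% in these data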
The depositor's hits bear a star; [ ] = another dose, or the depositor's remark.

`COc1ccccc1C(c1nnnn1CCc1ccccc1)N1CCN(c2ccccc2)CC1` (configuration not stated) gave PTPN22 inh 2 0, HIV Rev-RRE inh 6, PTK2B oligo ant -2 and LYP act 0.
`COc1ccc(CC(=O)NC2CC(C)(C)NC(C)(C)C2)cc1` gave PTPN22 inh 2 1, HIV Rev-RRE inh 5, PTK2B oligo ant 1 and LYP act -1.
O=C(CSc1nnnn1-c1cccc2ccccc12)Nc1ccc(N2CCOCC2)c(Cl)c1 was read as PTPN22 inh 2 -3, HIV Rev-RRE inh -2, PTK2B oligo ant -3.3* and LYP act 6.
O=C(NC(NC(=S)Nc1cccc(Cl)c1)C(Cl)(Cl)Cl)OCc1ccccc1 (configuration not stated) was read as PTPN22 inh 2 2, HIV Rev-RRE inh 2, PTK2B oligo ant -1.4 and LYP act 0.
For CC(C)CC(C(=O)Nc1oc(-c2ccccc2)c(-c2ccccc2)c1C#N)N1C(=O)c2ccccc2C1=O (configuration not stated) the results were PTPN22 inh 2 12, HIV Rev-RRE inh -1, PTK2B oligo ant -3.7* and LYP act -12.
For Cc1ccc(/C=C2\CCC3=C2OC(N)=C(C#N)C3c2ccc(C)cc2)cc1 (configuration not stated) the results were PTPN22 inh 2 6, HIV Rev-RRE inh 138*[fluorescence artefact?], PTK2B oligo ant -0.27 and LYP act -4.
Screening CCOC(=O)CC(=O)CSc1nc(-c2cccnc2)cc(C)c1C#N returned PTPN22 inh 2 6, HIV Rev-RRE inh 0, PTK2B oligo ant 0.49 and LYP act -5.
For COc1cc(C2c3c(oc4c(C)cc(C)cc4c3=O)C(=O)N2Cc2cccnc2)ccc1O (configuration not stated) the results were PTPN22 inh 2 6, HIV Rev-RRE inh 6, PTK2B oligo ant -0.65 and LYP act -2.
COc1ccc(N2CCN(C(c3ccccc3OC)c3nnnn3C3CCCC3)CC2)cc1 (configuration not stated) was read as PTK2B oligo ant -2.9.
Screening Cn1c2c(c(=O)n(C)c1=O)C(C(F)(F)F)(C(F)(F)F)N=C(c1ccc(Cl)cc1)N2 returned PTPN22 inh 2 7, HIV Rev-RRE inh 0, PTK2B oligo ant -3.3* and LYP act -3.
For O=C(c1cccc(Cl)c1)N1CCN(C(=O)c2ccccc2F)CC1 the results were PTPN22 inh 2 -14, HIV Rev-RRE inh 2, PTK2B oligo ant 0.62 and LYP act 13.
For O=C(N/N=C(\c1ccccc1)c1cccnc1)C(O)(c1ccccc1)c1ccccc1 the results were PTPN22 inh 2 11, HIV Rev-RRE inh 10, PTK2B oligo ant -3.9* and LYP act -8.
For CC(=O)Nc1nonc1NC(=O)c1ccc(C(C)(C)C)cc1 the results were PTPN22 inh 2 58*, HIV Rev-RRE inh 4, PTK2B oligo ant -0.89 and LYP act -59.
Screening Brc1ccccc1OCCCn1cnc2ccccc21 returned PTPN22 inh 2 11, HIV Rev-RRE inh 19, PTK2B oligo ant -3.9* and LYP act -9.
For CNc1ccc(Br)cc(C(=O)/C=C/c2ccc3c(c2)OCO3)c1=O the results were PTPN22 inh 2 5, HIV Rev-RRE inh 48*, PTK2B oligo ant 0.98 and LYP act -7.
`O=C(c1cnccn1)N1CCN(C/C=C/c2ccccc2)CC1` gave PTPN22 inh 2 3, HIV Rev-RRE inh 1, PTK2B oligo ant 0.23 and LYP act -5.
For COc1ccccc1-n1cnc2cc(NS(=O)(=O)c3ccc(Br)cc3)ccc21 the results were PTPN22 inh 2 4, HIV Rev-RRE inh 18, PTK2B oligo ant -3.3* and LYP act -1.
CCOC(=O)C1NC(=O)CC1c1ccccc1 (configuration not stated) was read as PTPN22 inh 2 7, HIV Rev-RRE inh 5, PTK2B oligo ant 0.43 and LYP act -4.
O=C(Nc1nc(-c2cccs2)cs1)c1ccc(Cl)cc1 was read as PTPN22 inh 2 -3, HIV Rev-RRE inh 10, PTK2B oligo ant 0.61 and LYP act 5.
`Cc1ccc2nc3sc(C(=O)Nc4ccc(N5CCOCC5)cc4)c(N)c3cc2c1` gave PTPN22 inh 2 2, HIV Rev-RRE inh 9 and LYP act -1.
`Cc1cc(N2C3CCC2CC(O)(c2ccc(F)cc2)C3)nc(-c2ccccc2)n1` (configuration not stated) gave PTPN22 inh 2 -3, HIV Rev-RRE inh 12, PTK2B oligo ant -3.1* and LYP act 0.
